Active and inactive are the calls of the source. The calls are words filed in the database; no cut-off is given here.
Experiments:
Cathepsin B [1] = target: T1, Cathepsin B (Homo sapiens, UniProt P07858); test: Time dependent inhibition of human liver cathepsin B using Z-RR-para-nitroanilide as substrate at 500 uM
Outline: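 Screening: human liver cathepsin B (175 nM) activated in 100 mM sodium phosphate pH 6.0, 5 mM DTT, 1 mM EDTA, incubated with 500 µM inhibitor (5% DMSO) at 30 °C for 10 min; aliquot diluted 17.5-fold into 3 mM Z-RR-pNA, residual activity from initial rates at 405 nm.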

Cathepsin B [2] = target: T1, Cathepsin B; test: Inhibition of human liver cathepsin B
Outline: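 Human liver cathepsin B (175 nM final) activated 10 min in 100 mM sodium phosphate pH 6.0 with 5 mM DTT, 1 mM Na2EDTA, then incubated with inhibitor (5% DMSO) at 30 °C under pseudo-first-order conditions. Aliquots diluted 17.5-fold into 3 mM Z-RR-pNA; initial rates read at 405 nm. Screening used 500 µM inhibitor with residual activity after 10 min.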

Cathepsin B [3] = target: T1, Cathepsin B; test: Time dependent inhibition of human liver cathepsin B using Z-RR-para-nitroanilide as substrate
Outline: (§1)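 Human liver cathepsin B (175 nM final) activated 10 min in 100 mM sodium phosphate pH 6.0, 5 mM DTT, 1 mM EDTA; inhibitor added (5% DMSO, pseudo-first order) at 30 °C. Aliquots diluted 17.5-fold into assay with 3 mM Z-RR-pNA; initial rates at 405 nm give residual activity over time.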

[4] = target: Cathepsin S (Homo sapiens) (UniProt P25774); test: Inhibition of human cathepsin S using Z-VVR-AMC as substrate
Sequence of Cathepsin S (Homo sapiens) (P25774 115-331 limits assumed): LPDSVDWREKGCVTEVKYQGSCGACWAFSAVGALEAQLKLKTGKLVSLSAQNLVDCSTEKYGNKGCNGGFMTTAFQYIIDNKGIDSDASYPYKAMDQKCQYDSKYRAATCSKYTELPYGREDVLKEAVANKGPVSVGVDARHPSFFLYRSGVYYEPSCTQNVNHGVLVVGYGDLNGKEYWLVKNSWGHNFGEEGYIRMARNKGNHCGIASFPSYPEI
Outline: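 Human cathepsin S (134.6 nM final) activated 10 min in 100 mM potassium phosphate pH 6.5, 5 mM DTT, 5 mM EDTA; inactivated with inhibitor at 75 µM. Aliquots at intervals into buffer (8% DMSO) with 250 µM Z-VVR-AMC, Ex/Em 365/440 nm. Second-order constant = kobs/[I].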

Trypsin (Homo sapiens) = Trypsin (Homo sapiens) (UniProt P07477+P07478+P35030); test: Inhibition of trypsin (unknown origin) using N-alpha-benzoyl-DL-arginine-p-nitroanilide as substrate; format: protein assay
Outline: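 Trypsin freshly prepared in 1 mM HCl, pre-activated (190–200 U/µl final), inhibitor added; aliquots at intervals into 67 mM sodium phosphate with 3 mM BAPNA, initial rate at 410 nm. Time-dependent inhibition examined up to 1 mM over 1 h.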

MDA-MB-231 [5] = test: Inhibition of cathepsin in human MDA-MB-231 cells assessed as change in cellular morphology at 20 uM by microscopic analysis; format: cell-based
Cathepsin B [6] = target: T1, Cathepsin B; test: Irreversible inhibition of human liver cathepsin B using Z-RR-para-nitroanilide as substrate measured after dilution of compound-inactivated enzyme complex
Homo sapiens [7] = species: Homo sapiens; test: Selectivity ratio of Kinact for human liver cathepsin B to Kinact for human cathepsin S
Cathepsin B [8] = target: T1, Cathepsin B; test: Inhibition of human liver cathepsin B using Z-RR-para-nitroanilide as substrate assessed as reversible equilibrium binding constant by Kitz-Wilson plot analysis
Outline: (§2)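 Cathepsin B (175 nM, pH 6.0 phosphate, DTT/EDTA, 30 °C, 5% DMSO) inactivated at 25, 50, 75, 100 and 150 µM inhibitor; residual activity with 3 mM Z-RR-pNA at intervals. kobs from single-exponential fit of activity vs time at each concentration; Ki and ki from Kitz–Wilson analysis.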

[9] = target: T2, Cathepsin G (Homo sapiens) (UniProt P08311); test: Inhibition of human cathepsin G using Suc-AAPF-pNA as substrate
T2 sequence (whole entry): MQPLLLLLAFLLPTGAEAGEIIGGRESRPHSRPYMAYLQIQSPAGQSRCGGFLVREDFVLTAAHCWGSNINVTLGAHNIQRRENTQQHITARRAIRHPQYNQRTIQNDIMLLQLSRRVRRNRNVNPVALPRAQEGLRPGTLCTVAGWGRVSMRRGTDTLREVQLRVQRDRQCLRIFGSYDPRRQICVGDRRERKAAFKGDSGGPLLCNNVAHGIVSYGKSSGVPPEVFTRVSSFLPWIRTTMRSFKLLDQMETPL
Outline: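 Human cathepsin G (7.66 nM final) activated 15 min in 20 mM Tris-HCl pH 7.4, 500 mM NaCl; inhibitor added, aliquots at intervals into buffer with 3.4 mM Suc-AAPF-pNA. Time-dependent inhibition examined up to 1 mM over 1 h.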

Cathepsin B [10] = target: T1, Cathepsin B; test: Inhibition of cathepsin B in human MDA-MB-231 cells assessed as increase in E-cadherin levels at 1 to 5 uM after 30 mins by Western blotting analysis; format: cell-based
[11] = target: T3, Cathepsin F (Homo sapiens) (UniProt Q9UBX1); test: Inhibition of human cathepsin F using Z-FR-AMC as substrate
T3 sequence (whole entry): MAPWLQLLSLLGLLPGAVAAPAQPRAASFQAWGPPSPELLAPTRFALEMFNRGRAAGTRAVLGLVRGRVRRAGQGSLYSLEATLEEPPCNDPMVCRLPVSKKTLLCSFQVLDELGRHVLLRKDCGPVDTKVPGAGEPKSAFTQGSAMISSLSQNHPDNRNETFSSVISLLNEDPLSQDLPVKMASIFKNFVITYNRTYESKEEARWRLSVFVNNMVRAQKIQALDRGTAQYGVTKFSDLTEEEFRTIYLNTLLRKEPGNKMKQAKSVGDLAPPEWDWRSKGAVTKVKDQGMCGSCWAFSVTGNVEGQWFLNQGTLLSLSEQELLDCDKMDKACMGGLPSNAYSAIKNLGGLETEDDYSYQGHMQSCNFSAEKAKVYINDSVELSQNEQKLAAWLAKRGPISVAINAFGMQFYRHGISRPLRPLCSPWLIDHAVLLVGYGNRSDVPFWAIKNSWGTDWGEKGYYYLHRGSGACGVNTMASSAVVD
Outline: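 Human cathepsin F (10.8 nM final) activated 10 min at 25 °C in 50 mM potassium phosphate pH 6.5, 2.5 mM DTT, 2.5 mM EDTA, 1.0 mg/ml BSA; inhibitor added, aliquots at intervals into assay with 3 µM Z-FR-AMC at 25 °C. Second-order constant = kobs divided by inhibitor concentration.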

[12] = target: Cathepsin D (Homo sapiens) (UniProt P07339); test: Inhibition of human cathepsin D using Mca-Gly-Lys-Pro-Ile-Leu-Phe-Phe-Arg-Leu-Lys(Dnp)-D-Arg-NH2 as substrate
Sequence of Cathepsin D (Homo sapiens) (P07339 65-162 limits assumed): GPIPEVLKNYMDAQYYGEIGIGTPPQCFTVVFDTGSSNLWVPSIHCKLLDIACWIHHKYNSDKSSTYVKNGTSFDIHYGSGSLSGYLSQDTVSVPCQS
Sequence of Cathepsin D (Homo sapiens) (P07339 169-412 limits assumed): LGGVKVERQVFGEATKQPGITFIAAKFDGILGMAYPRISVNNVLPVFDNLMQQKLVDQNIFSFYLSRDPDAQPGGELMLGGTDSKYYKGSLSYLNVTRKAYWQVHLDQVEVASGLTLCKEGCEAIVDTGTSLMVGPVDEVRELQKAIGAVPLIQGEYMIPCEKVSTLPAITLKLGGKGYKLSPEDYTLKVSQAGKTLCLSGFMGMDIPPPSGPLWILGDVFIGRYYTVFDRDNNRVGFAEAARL

Cathepsin B [13] = target: T1, Cathepsin B; test: Inhibition of cathepsin B in human MDA-MB-231 cells using Z-RR-AMC as substrate at 20 uM preincubated for 20 mins prior to substrate addition measured after 10 mins by confocal microscopic analysis; format: cell-based
Outline: (§3)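 Live-cell confocal imaging of MDA-MB-231 cells on poly-D-lysine glass dishes in phenol-red-free medium with 15 mM HEPES plus Oxyrase/10 mM lactate. Cells treated with 0.1% DMSO or inhibitor 20 min at 37 °C, then Z-RR-AMC (25 µM final) for 10 min. […]; average whole-cell fluorescence, 8-10 cells per experiment, three independent experiments.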

Cathepsin B [14] = target: T1, Cathepsin B; test: Inhibition of human liver cathepsin B in presence of azide ion
[15] = target: Cathepsin S (Homo sapiens) (UniProt P25774); test: Inhibition of cathepsin S in human MDA-MB-231 cells assessed as increase in E-cadherin levels at 1 to 5 uM after 30 mins by Western blotting analysis; format: cell-based
Cathepsin B [16] = target: T1, Cathepsin B; test: Inhibition of human liver cathepsin B using Z-RR-para-nitroanilide as substrate; outline: as §1
Homo sapiens [17] = species: Homo sapiens; test: Selectivity ratio of Kinact for human liver cathepsin B to Kinact for human cathepsin D
[18] = target: Cathepsin S (Homo sapiens) (UniProt P25774); test: Inhibition of cathepsin S in human MDA-MB-231 cells assessed as increase in E-cadherin levels after 20 mins by immunofluorescence assay; format: cell-based
Outline: (§4)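 MDA-MB-231 cells (IMDM, 10% FBS, 37 °C, 5% CO2) on glass coverslips 24 h, treated 20 min at 37 °C with vehicle (0.1% DMSO) or inhibitor. Fixed in 3.7% PFA, permeabilized, blocked, mouse anti-E-cadherin (1:100) overnight at 4 °C, then Alexa 594 secondary, Hoechst nuclei. Mean peripheral fluorescence intensity, 28 cells per condition, three independent experiments.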

Homo sapiens [19] = species: Homo sapiens; test: Selectivity ratio of Kinact for human liver cathepsin B to Kinact for human cathepsin F
Cathepsin B [20] = target: T1, Cathepsin B; test: Inhibition of cathepsin B in human MDA-MB-231 cells assessed as increase in E-cadherin levels after 20 mins by immunofluorescence assay; format: cell-based; outline: as §4
[21] = target: T4, Tyrosine-protein phosphatase non-receptor type 1 (Homo sapiens) (UniProt P18031); test: Inhibition of human PTP1B
T4 sequence (whole entry): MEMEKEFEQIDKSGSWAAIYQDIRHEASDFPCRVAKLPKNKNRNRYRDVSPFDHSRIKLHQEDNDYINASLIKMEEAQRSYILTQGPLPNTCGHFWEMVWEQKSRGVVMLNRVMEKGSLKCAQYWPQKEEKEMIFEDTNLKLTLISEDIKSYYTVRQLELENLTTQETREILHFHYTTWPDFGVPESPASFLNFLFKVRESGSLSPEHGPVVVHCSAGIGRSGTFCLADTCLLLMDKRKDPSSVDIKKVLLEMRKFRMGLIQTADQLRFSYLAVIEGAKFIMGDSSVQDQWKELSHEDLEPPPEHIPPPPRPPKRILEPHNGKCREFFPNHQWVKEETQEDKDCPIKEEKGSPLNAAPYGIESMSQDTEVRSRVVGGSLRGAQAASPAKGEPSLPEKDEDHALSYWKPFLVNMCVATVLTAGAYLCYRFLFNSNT

Cathepsin B [22] = target: T1, Cathepsin B; test: Inhibition of cathepsin B in human MDA-MB-231 cells using Z-RR-AMC as substrate preincubated for 20 mins prior to substrate addition measured after 10 mins by confocal microscopic analysis; format: cell-based; outline: as §3
Cathepsin B [23] = target: T1, Cathepsin B; test: Irreversible inhibition of human liver cathepsin B after 10 mins by mass spectrophotometric analysis
Outline: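 Activated cathepsin B incubated with inhibitor (800 µM) or 5% DMSO control for 10 min under kinetic-study conditions; samples mixed 1:9 with saturated α-cyano-4-hydroxycinnamic acid and analysed by MALDI mass spectrometry, positive linear mode.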

Cathepsin B [24] = target: T1, Cathepsin B; test: Inhibition of human liver cathepsin B using Z-RR-para-nitroanilide as substrate in presence of leupeptin
Outline: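 Active-site protection: cathepsin B inactivation (175 nM, pH 6.0 phosphate buffer with DTT/EDTA, 30 °C, 5% DMSO) run in presence of leupeptin (40 nM); residual activity measured with 3 mM Z-RR-pNA at 405 nm.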

[25] = Half life of the compound at 2.5 mM at pH 7.4 by NMR spectrophotometric analysis; format: physicochemical
Outline: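 Hydrolytic stability by NMR: stock in deuterated DMSO added to deuterated phosphate buffer, pH 7.4 (D2O), final 2.5 mM, pseudo-first order. Spectra recorded at intervals; integrations of starting and final species compared, data fitted to single exponential decay, t1/2 = 0.693/k.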

Cathepsin B [26] = target: T1, Cathepsin B; test: Inhibition of human liver cathepsin B using Z-RR-para-nitroanilide as substrate assessed as first-order inactivation rate constant by Kitz-Wilson plot analysis; outline: as §2
MDA-MB-231 [27] = test: Inhibition of cathepsin in human MDA-MB-231 cells assessed as decrease in cell migratory behavior after 6 hrs by microscopic analysis; format: cell-based
Outline: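 MDA-MB-231 cells plated as concentric circles through a sedimentation manifold on BSA-coated glass slide; after manifold removal, treated with 0.05% DMSO or inhibitor (10 and 20 µM) for 6 h at 37 °C. Images at t0 and t6; motility taken as change in total area (µm2), mean ± S.D. of triplicates.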

SMILES: CCCC1OC1S(=O)(=O)c1ccccc1 (stereo not given)
- inhibition (Cathepsin B [1]): inactive

SMILES: CC(=O)N[C@@H](CC(C)C)C(=O)N[C@@H](CC(C)C)C(=O)N[C@H](C=O)CCCNC(=N)N [LEUPEPTIN]
- Ki (Cathepsin B [2]): 0.005 µM

SMILES: O=S(=O)(c1ccc(Cl)cc1)C1CO1 (stereo not given)
- inhibition (Cathepsin B [1]): 44%

SMILES: O=S(=O)(CC1CO1)c1ccccc1 (stereo not given)
- inhibition (Cathepsin B [1]): inactive

SMILES: O=S(=O)(c1cc(Cl)cc(Cl)c1)C1CO1 (stereo not given)
- inhibition (Cathepsin B [1]): 50%

SMILES: O=S(=O)(c1ccccc1)C1OC1c1ccc(F)cc1 (stereo not given)
- inhibition (Cathepsin B [1]): inactive

SMILES: Cc1cccc(S(=O)(=O)C2CO2)c1 (stereo not given)
- inhibition (Cathepsin B [1]): 40%

SMILES: O=S(=O)(c1ccc(OC(F)(F)F)cc1)C1CO1 (stereo not given)
- inhibition (Cathepsin B [1]): 30%

SMILES: CCc1ccccc1S(=O)(=O)C1CO1 (stereo not given)
- inhibition (Cathepsin B [3]): Active
- Kinact [4]: 19.9 M⁻¹ s⁻¹
- inhibition (Trypsin (Homo sapiens)): inactive
- inhibition (MDA-MB-231 [5]): Active
- inhibition (Cathepsin B [6]): Active
- Selectivity ratio (Homo sapiens [7]): 1.9
- Ki (Cathepsin B [8]): 86 µM
- inhibition [9]: inactive
- inhibition (Cathepsin B [10]): Active
- Kinact [11]: 21.7 M⁻¹ s⁻¹
- Kinact [12]: 1.08 M⁻¹ s⁻¹
- inhibition (Cathepsin B [13]): Active
- inhibition (Cathepsin B [14]): Active
- inhibition [15]: Active
- Kinact (Cathepsin B [16]): 40.7 M⁻¹ s⁻¹
- Selectivity ratio (Homo sapiens [17]): 38
- inhibition [18]: Dose-dependent effect
- inhibition (Cathepsin B [1]): > 98%
- Selectivity ratio (Homo sapiens [19]): 1.9
- inhibition (Cathepsin B [20]): Dose-dependent effect
- inhibition [21]: inactive
- inhibition (Cathepsin B [22]): Dose-dependent effect
- inhibition (Cathepsin B [23]): Active
- inhibition (Cathepsin B [24]): inactive
- half-life at 2500 µM [25]: 3.6 h
- Kinact (Cathepsin B [26]): 0.21 min⁻¹
- inhibition (MDA-MB-231 [27]): Dose-dependent effect

SMILES: O=S(=O)(c1ccc2ccccc2c1)C1CO1 (stereo not given)
- inhibition (Cathepsin B [1]): 18%

SMILES: COc1cccc(S(=O)(=O)C2CO2)c1 (stereo not given)
- inhibition (Cathepsin B [1]): 35%

SMILES: O=S(=O)(CC1CS1)c1ccccc1 (stereo not given)
- inhibition (Cathepsin B [1]): inactive

SMILES: COc1ccc(OC)c(S(=O)(=O)C2CO2)c1 (stereo not given)
- inhibition (Cathepsin B [1]): 25%

SMILES: Cc1ccc(C)c(S(=O)(=O)C2CO2)c1 (stereo not given)
- inhibition (Cathepsin B [1]): 42%

Source: ChEMBL document CHEMBL2384980, “Development of cell-active non-peptidyl inhibitors of cysteine cathepsins” (Bioorg Med Chem, 2013)
